What was measured:
[1] = tested on: Mus musculus; assay: The in vivo tissue distribution of mouse blood without Propranolol preadministration in 20 min, value was fractional dose per fractional body weight of the organ
[2] = tested on: Mus musculus; assay: The in vivo tissue distribution of mouse brain with Propranolol preadministration in 90 min, value was fractional dose per fractional body weight of the organ; format: ADME, organism-based; conditions: 1.5 h
Method in brief: (§1)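 Male CF-1 mice (25–30 g), anesthetised with 2 mg sodium pentobarbital ip 30 min before tracer. Where blocked, propranolol iv via tail vein (0.1 mL of […]; […]) about 30 min before tracer. Tracer given by tail vein, 0.1 mL at 1–2 mCi/mL. Mice killed by cervical dislocation at set times, organs weighed and counted. %ID/g × body weight/100 gives unitless uptake. Heart, brain, blood, lung, kidney, liver and bone n=5; average ± SD.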

[3] = tested on: Mus musculus; assay: The in vivo tissue distribution of mouse brain without Propranolol preadministration in 120 min, value was fractional dose per fractional body weight of the organ; conditions: 2 h
[4] = tested on: Mus musculus; assay: The in vivo tissue distribution of mouse kidney with Propranolol administration after 40 min, value was fractional dose per fractional body weight of the organ; format: ADME, organism-based
Method in brief: (§2)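 Male CF-1 mice (25–30 g), given 2 mg sodium pentobarbital ip 30 min before tracer. Blocked groups received propranolol iv by tail vein, 0.1 mL of 1 mg/mL. About 30 min later, 0.1 mL of [18F]tracer (1–2 mCi/mL) was injected by tail vein. Mice were killed by cervical dislocation at set times, and organs were weighed and counted. Uptake is %ID/g × body weight/100, average ± SD; n=5 for heart, brain, blood, lung, kidney, liver and bone.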

[5] = tested on: Mus musculus; assay: The in vivo tissue distribution of mouse brain without Propranolol preadministration in 180 min, value was fractional dose per fractional body weight of the organ; conditions: 3 h
[6] = tested on: Mus musculus; assay: The in vivo tissue distribution of mouse heart with Propranolol administration after 20 min, value was fractional dose per fractional body weight of the organ; format: ADME, organism-based
Method in brief: as §1

[7] = tested on: Mus musculus; assay: The in vivo tissue distribution of mouse heart with Propranolol administration after 90 min, value was fractional dose per fractional body weight of the organ; format: ADME, organism-based; conditions: 1.5 h
Method in brief: as §1

[8] = tested on: Mus musculus; assay: The in vivo tissue distribution of mouse heart with Propranolol preadministration in 120 min, value was fractional dose per fractional body weight of the organ; format: ADME, organism-based; conditions: 2 h
Method in brief: (§3)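 Male CF-1 mice (25–30 g) anaesthetised with 2 mg sodium pentobarbital ip; blocked group given 0.1 mL of […] propranolol iv via tail vein (200 μg, 6.6 mg/kg), tracer 30 min later. 0.1 mL of 1–2 mCi/mL [18F]-labelled enantiomer iv via tail vein; killed by cervical dislocation, organs weighed and counted against weighed standards. %ID/g × body weight/100 gives unitless uptake; five mice per point (heart, blood, lung, kidney, liver, bone); mean ± SD.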

[9] = tested on: Mus musculus; assay: The in vivo tissue distribution of mouse liver without Propranolol preadministration in 180 min, value was fractional dose per fractional body weight of the organ; conditions: 3 h
[10] = tested on: Mus musculus; assay: The in vivo tissue distribution of mouse heart with Propranolol administration after 40 min, value was fractional dose per fractional body weight of the organ; format: ADME, organism-based
Method in brief: as §1

[11] = tested on: Mus musculus; assay: The in vivo tissue distribution of mouse lung with Propranolol administration after 120 min, value was fractional dose per fractional body weight of the organ; format: ADME, organism-based; conditions: 2 h
Method in brief: as §3

[12] = tested on: Mus musculus; assay: The in vivo tissue distribution of mouse liver without Propranolol preadministration in 40 min, value was fractional dose per fractional body weight of the organ
[13] = tested on: Mus musculus; assay: The in vivo tissue distribution of mouse heart without Propranolol preadministration in 60 min, value was fractional dose per fractional body weight of the organ; conditions: 1 h
[14] = tested on: Mus musculus; assay: The in vivo tissue distribution of mouse blood with Propranolol administration after 180 min, value was fractional dose per fractional body weight of the organ; format: ADME, organism-based; conditions: 3 h
Method in brief: as §2

[15] = tested on: Mus musculus; assay: The in vivo tissue distribution of mouse kidney with Propranolol administration after 90 min, value was fractional dose per fractional body weight of the organ; format: ADME, organism-based; conditions: 1.5 h
Method in brief: as §1

[16] = tested on: Mus musculus; assay: The in vivo tissue distribution of mouse bone with Propranolol administration after 180 min, value was fractional dose per fractional body weight of the organ; format: ADME, organism-based, Bone element; conditions: 3 h
Method in brief: as §2

[17] = tested on: Mus musculus; assay: The in vivo tissue distribution of mouse lung with Propranolol administration after 90 min, value was fractional dose per fractional body weight of the organ; format: ADME, organism-based; conditions: 1.5 h
Method in brief: as §3

[18] = tested on: Mus musculus; assay: The in vivo tissue distribution of mouse blood with Propranolol administration after 10 min, value was fractional dose per fractional body weight of the organ; format: ADME, organism-based
Method in brief: as §1

[19] = tested on: Mus musculus; assay: The in vivo tissue distribution of mouse brain with Propranolol administration after 120 min, value was fractional dose per fractional body weight of the organ; format: ADME, organism-based; conditions: 2 h
Method in brief: as §2

[20] = tested on: Mus musculus; assay: The in vivo tissue distribution of mouse brain without Propranolol preadministration in 10 min, value was fractional dose per fractional body weight of the organ
[21] = tested on: Mus musculus; assay: The in vivo tissue distribution of mouse liver with Propranolol administration after 180 min, value was fractional dose per fractional body weight of the organ; format: ADME, organism-based; conditions: 3 h
Method in brief: as §3

[22] = tested on: Mus musculus; assay: The in vivo tissue distribution of mouse heart with Propranolol preadministration in 180 min, value was fractional dose per fractional body weight of the organ; format: ADME, organism-based; conditions: 3 h
Method in brief: as §2

[23] = tested on: Mus musculus; assay: The in vivo tissue distribution of mouse brain without Propranolol preadministration in 60 min, value was fractional dose per fractional body weight of the organ; conditions: 1 h
[24] = tested on: Mus musculus; assay: The in vivo tissue distribution of mouse brain without Propranolol preadministration in 40 min, value was fractional dose per fractional body weight of the organ
[25] = tested on: Mus musculus; assay: The in vivo tissue distribution of mouse blood with Propranolol administration after 20 min, value was fractional dose per fractional body weight of the organ; format: ADME, organism-based
Method in brief: as §1

[26] = tested on: Mus musculus; assay: The in vivo tissue distribution of mouse kidney with Propranolol administration after 60 min, value was fractional dose per fractional body weight of the organ; format: ADME, organism-based; conditions: 1 h
Method in brief: as §3

[27] = tested on: Mus musculus; assay: The in vivo tissue distribution of mouse brain with Propranolol administration after 20 min, value was fractional dose per fractional body weight of the organ; format: ADME, organism-based
Method in brief: as §1

[28] = tested on: Mus musculus; assay: The in vivo tissue distribution of mouse brain with Propranolol administration after 10 min, value was fractional dose per fractional body weight of the organ; format: ADME, organism-based
Method in brief: as §1

[29] = tested on: Mus musculus; assay: The in vivo tissue distribution of mouse lung without Propranolol preadministration in 90 min, value was fractional dose per fractional body weight of the organ; conditions: 1.5 h
[30] = tested on: Mus musculus; assay: The in vivo tissue distribution of mouse liver with Propranolol administration after 10 min, value was fractional dose per fractional body weight of the organ; format: ADME, organism-based
Method in brief: as §2

[31] = tested on: Mus musculus; assay: The in vivo tissue distribution of mouse brain with Propranolol administration after 180 min, value was fractional dose per fractional body weight of the organ; format: ADME, organism-based; conditions: 3 h
Method in brief: as §2

[32] = tested on: Mus musculus; assay: The in vivo tissue distribution of mouse bone with Propranolol administration after 60 min, value was fractional dose per fractional body weight of the organ; format: ADME, organism-based, Bone element; conditions: 1 h
Method in brief: as §1

[33] = tested on: Mus musculus; assay: The in vivo tissue distribution of mouse bone with Propranolol administration after 10 min, value was fractional dose per fractional body weight of the organ; format: ADME, organism-based, Bone element
Method in brief: as §1

[34] = tested on: Mus musculus; assay: The in vivo tissue distribution of mouse brain with Propranolol administration after 60 min, value was fractional dose per fractional body weight of the organ; format: ADME, organism-based; conditions: 1 h
Method in brief: as §1

Question: For `CC(C[18F])NC[C@H](O)COc1cccc2[nH]c3ccccc3c12` (stereo partly drawn), which Dose/organ [1] is on record?
Answer: 0.71

Question: And the Dose/organ [2]?
Answer: 0.8

Question: What about the Dose/organ [3] of the same compound?
Answer: 0.64

Question: And the Dose/organ [4]?
Answer: 1.64

Question: What about the Dose/organ [5] of the same compound?
Answer: 0.67

Question: What about the Dose/organ [6] of the same compound?
Answer: 0.63

Question: What about the Dose/organ [7] of the same compound?
Answer: 0.35

Question: What about the Dose/organ [8] of the same compound?
Answer: 0.45

Question: What about the Dose/organ [9] of the same compound?
Answer: 0.88

Question: And the Dose/organ [10]?
Answer: 0.51

Question: What about the Dose/organ [11] of the same compound?
Answer: 0.52

Question: What about the Dose/organ [12] of the same compound?
Answer: 1.7

Question: And the Dose/organ [13]?
Answer: 0.61

Question: And the Dose/organ [14]?
Answer: 0.15

Question: And the Dose/organ [15]?
Answer: 0.92

Question: And the Dose/organ [16]?
Answer: 2.72

Question: What about the Dose/organ [17] of the same compound?
Answer: 1.06

Question: And the Dose/organ [18]?
Answer: 0.39

Question: And the Dose/organ [19]?
Answer: 0.11

Question: And the Dose/organ [20]?
Answer: 1.18

Question: What about the Dose/organ [21] of the same compound?
Answer: 0.59

Question: What about the Dose/organ [22] of the same compound?
Answer: 0.4

Question: And the Dose/organ [23]?
Answer: 0.81

Question: What about the Dose/organ [24] of the same compound?
Answer: 1.09

Question: What about the Dose/organ [25] of the same compound?
Answer: 0.43

Question: And the Dose/organ [26]?
Answer: 1.28

Question: And the Dose/organ [27]?
Answer: 0.78

Question: And the Dose/organ [28]?
Answer: 1.23

Question: And the Dose/organ [29]?
Answer: 5.88

Question: What about the Dose/organ [30] of the same compound?
Answer: 2.89

Question: And the Dose/organ [31]?
Answer: 0.09

Question: What about the Dose/organ [32] of the same compound?
Answer: 1.1

Question: What about the Dose/organ [33] of the same compound?
Answer: 0.72

Question: What about the Dose/organ [34] of the same compound?
Answer: 0.25

Question: How did the Dose/organ [1] turn out when `CC(C[18F])NC[C@@H](O)COc1cccc2[nH]c3ccccc3c12` (stereo partly drawn) was run?
Answer: 0.75

Question: And the Dose/organ [2]?
Answer: 0.35

Question: And the Dose/organ [3]?
Answer: 0.2

Question: What about the Dose/organ [4] of the same compound?
Answer: 2.7

Question: And the Dose/organ [5]?
Answer: 0.08

Question: And the Dose/organ [6]?
Answer: 0.85

Question: And the Dose/organ [7]?
Answer: 0.48

Question: And the Dose/organ [8]?
Answer: 0.28

Question: And the Dose/organ [9]?
Answer: 0.78

Question: What about the Dose/organ [10] of the same compound?
Answer: 0.73

Question: What about the Dose/organ [11] of the same compound?
Answer: 0.45

Question: What about the Dose/organ [12] of the same compound?
Answer: 3

Question: What about the Dose/organ [13] of the same compound?
Answer: 0.56

Question: And the Dose/organ [14]?
Answer: 0.09

Question: What about the Dose/organ [15] of the same compound?
Answer: 1.57

Question: And the Dose/organ [16]?
Answer: 2.98

Question: What about the Dose/organ [17] of the same compound?
Answer: 1.03

Question: What about the Dose/organ [18] of the same compound?
Answer: 0.92

Question: And the Dose/organ [19]?
Answer: 0.12

Question: And the Dose/organ [20]?
Answer: 0.82

Question: What about the Dose/organ [21] of the same compound?
Answer: 0.5

Question: What about the Dose/organ [22] of the same compound?
Answer: 0.14

Question: And the Dose/organ [23]?
Answer: 0.37

Question: What about the Dose/organ [24] of the same compound?
Answer: 0.73

Question: And the Dose/organ [25]?
Answer: 0.57

Question: And the Dose/organ [26]?
Answer: 1.67

Question: And the Dose/organ [27]?
Answer: 1.22

Question: And the Dose/organ [28]?
Answer: 1.04

Question: And the Dose/organ [29]?
Answer: 1.55

Question: And the Dose/organ [30]?
Answer: 3.14

Question: And the Dose/organ [31]?
Answer: 0.06

Question: And the Dose/organ [32]?
Answer: 1.15

Question: What about the Dose/organ [33] of the same compound?
Answer: 0.67

Question: And the Dose/organ [34]?
Answer: 0.62
